# A selection: hits, their analogues and other compounds. The true share with any hit is near 3.5%.
# MrgX1 allo act = positive allosteric modulators of MrgX1, primary screen, HEK293 cells, Fluo-4 calcium flux; Mas-related G-protein coupled receptor member X1 (Homo sapiens), Q96LB2; FDSS; stronger effect = higher value; B-score at 10 µM; 310,000 compounds, 0.63% hits; AID 588675, 2011;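 active means plate-corrected calcium response at least 3 library SD above typical, normal starting fluorescence, not activating the receptor alone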;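 further: compound read alongside a low EC10 to EC30 dose of BAM8-22 agonist; peak minus trough fluorescence over baseline measured at the second addition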
# Target sequence (Q96LB2 whole entry, looked up): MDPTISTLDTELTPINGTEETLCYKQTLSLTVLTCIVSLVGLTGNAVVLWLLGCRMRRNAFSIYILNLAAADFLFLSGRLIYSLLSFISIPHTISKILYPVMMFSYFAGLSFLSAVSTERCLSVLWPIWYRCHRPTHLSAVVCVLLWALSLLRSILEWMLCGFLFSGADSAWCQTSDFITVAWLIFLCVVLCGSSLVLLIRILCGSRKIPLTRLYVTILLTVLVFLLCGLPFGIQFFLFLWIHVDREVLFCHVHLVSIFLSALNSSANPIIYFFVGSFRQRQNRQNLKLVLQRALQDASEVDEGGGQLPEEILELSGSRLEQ
# RGS4 inh = RGS4 inhibitors, primary screen, cell-based, HEK293 M3R inducible RGS4, calcium flux; B-score at 10 µM; Regulator of G-protein signaling 4 (Homo sapiens), P49798; Fluo-4 calcium flux; stronger effect = higher value; triggered by carbachol at its EC20; 310,000 compounds, 0.45% hits;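 active means B-score, a plate-corrected calcium signal, over three deviations above library mean, with baseline fluorescence within five deviations of library mean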;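 further: RGS4 expression induced by doxycycline in cells with stable M3 receptor; B-score is computed from the integrated fluorescence ratio over baseline after carbachol; higher B-score means a larger calcium signal and so more RGS4 inhibition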
# Target sequence (P49798 whole entry, looked up): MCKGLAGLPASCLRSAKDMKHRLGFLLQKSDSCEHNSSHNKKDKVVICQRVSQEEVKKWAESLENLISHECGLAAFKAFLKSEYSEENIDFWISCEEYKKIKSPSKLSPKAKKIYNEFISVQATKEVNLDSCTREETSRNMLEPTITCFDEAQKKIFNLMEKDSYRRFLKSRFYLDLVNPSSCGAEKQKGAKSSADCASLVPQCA
# MrgX1 ag = agonists of human MrgX1 receptor, primary screen, HEK293 cells, Fluo-4 calcium flux. Fluo-4 calcium fluorescence, agonist mode; stronger effect = higher value. B-score at 10 µM. 310,000 compounds, 0.44% hits. AID 588627, 2011;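 active means calcium response B-score plate-corrected fluorescence ratio at least 3 library SD, with starting fluorescence B-score inside 5 SD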
#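 Assay system: stable human MrgX1 HEK293 cell line. Quantity: 15,000 cells per well. Schedule: cells plated overnight, dye loaded 0.5 h 37 °C, 0.5 h room temperature. Detection: Fluo-4 NW calcium-flux fluorescence, kinetic read. Read-out basis: peak-minus-minimum fluorescence over baseline, converted to B scores. Control set: positive and negative control wells on each plate.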
# RGS4 pot = RGS4 potentiators or activators, primary screen, cell-based, HEK293 M3R inducible RGS4, calcium flux; carbachol calcium flux Fluo4; stronger effect = lower value; B-score at 10 µM; 310,000 compounds, 0.92% hits; AID 463111, 2010;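 active means B-score of the integrated calcium signal more than 4 SD below the library mean, with starting fluorescence not abnormally high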;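 further: negative B-score means reduced calcium response which marks RGS4 activation or potentiation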
#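 Assay system: Inducible-RGS4 HEK293 cells carrying M3 receptor | Schedule: Compound preincubation 20 min at room temperature before agonist | Signal: Kinetic calcium fluorescence imaging with Fluo4-AM dye, 2 µM | Read-out basis: B score from integrated fluorescence ratio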
# MrgX1 antagonist = antagonists of human MrgX1 receptor, primary screen, HEK293 cells, Fluo-4 calcium flux. Mas-related G-protein coupled receptor member X1 (Homo sapiens), Q96LB2. BAM8-22 antagonism; stronger effect = lower value. B-score at 10 µM. 310,000 compounds, 1.3% hits. AID 588676, 2011;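 active means calcium-response B-score plate-corrected more than 3 library SD below zero, starting fluorescence within 5 deviations, no agonist response on first addition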;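 further: peak minus trough fluorescence over baseline after final BAM8-22 challenge near maximal dose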
# RGS4 block valid = enhanced carbachol calcium response, M3R/RGS4 cells, RGS4 inhibitor project, cell-based, validation screen, HEK293 M3R/RGS4, calcium flux; calcium response, % at 10 µM; shares compounds with RGS4 inh; carbachol calcium Fluo-4 fluorescence; carbachol added at its EC20; 0 = buffer wells, 100 = carbachol control; 1,700 compounds, 65% hits;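 active means duplicate-averaged calcium response above the buffer-only control mean plus 5 SD of those controls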;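 further: integrated fluorescence ratio F max minus min over baseline F0; higher response in RGS4-induced cells means RGS4 inhibition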
# RGS4 uninduced = carbachol calcium response in non-induced M3R cells, confirmation, counter-screen for RGS4 inhibitor project, cell-based, HEK293 M3R | shares compounds with RGS4 inh | carbachol calcium Fluo-4; submaximal (EC20) carbachol stimulus; buffer wells 0%, carbachol control wells 100% | activity (percent), % at 10 µM | 1,900 compounds, 20% hits; call rule not given here;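 further: RGS4 induction absent so cells express M3R without RGS4; higher means more calcium signal and flags a non-specific hit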
# RGS4 inh ctr2 = signal in non-induced cells without carbachol, RGS4 inhibitor counter-screen | shares compounds with RGS4 inh | HEK293 M3R/RGS4 non-induced, Fluo-4 calcium, no carbachol; normalised: buffer wells 0%, carbachol wells 100% | calcium response (agonist-mode artifact), % at 10 µM | 1,900 compounds, 22% hits;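 active means duplicate-averaged calcium rise in uninduced cells above buffer wells' mean plus 5 SD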
# A number is an active result; . = inactive; / = no result given.
SMILES,MrgX1 allo act,RGS4 inh,MrgX1 ag,RGS4 pot,MrgX1 antagonist,RGS4 block valid,RGS4 uninduced,RGS4 inh ctr2
Cc1ccc(-c2nc(NCc3cccnc3)c3ccccc3n2)cc1,.,.,.,.,.,.,.,.
CC(C)(C)c1ccc(Cn2nnc3c(=O)[nH]c(C4CCN(C(=O)Cc5cccs5)CC4)nc32)cc1,.,5.38,.,.,.,27.0%,.,.
O=[N+]([O-])/C=C/c1cn(Cc2ccc(Cl)cc2)c2ccccc12,.,8.58,.,.,.,24.5%,.,76.5%
O=C(C1=C(O)C(=O)N(Cc2ccco2)C1c1cccc([N+](=O)[O-])c1)c1ccco1 (stereo not given),.,.,.,.,.,.,.,.
COc1cc(OC)c(NC(=O)Cn2cnc3sc(C)c(S(=O)(=O)N4CCOCC4)c3c2=O)cc1Cl,.,.,.,.,.,/,/,/
COc1ccccc1NC(=O)c1cnc(SCC(=O)NCC2CCCO2)n(C)c1=O (stereo not given),.,5.38,.,.,.,9.0%,.,.
CCNc1c(NS(=O)(=O)c2ccc([N+](=O)[O-])cc2)c(=O)oc2ccccc12,.,.,.,.,.,/,/,/
CCC(=O)C1CCCN(C(=O)c2ccc3nc(-c4cccc(OC)c4)oc3c2)C1 (stereo not given),.,.,.,.,.,/,/,/
Oc1nc(Nc2ccc(Cl)cc2Cl)sc1/C=C1\C=Nc2ccccc21,.,5.7,.,.,.,10%,.,20%
CC(=O)Oc1ccc2ccccc2c1C(NC(=O)Cc1ccccc1)c1ccccc1 (stereo not given),.,5.5,.,.,.,14%,30%,.
COc1cc(NS(=O)(=O)c2ccc(Nc3nc(-c4ccccc4)cs3)cc2)nc(OC)n1,.,8,.,.,.,18%,.,.
Cc1ccc(C)c(NC(=O)Cc2nc(CCl)cs2)c1,.,.,.,.,.,/,/,/
CCCCC1=CC2=C(c3ccco3)C(=O)C(C)(OC(=O)c3ccc(OC)cc3)C(=O)C2=CN1C(CO)CO (stereo not given),.,.,.,.,.,/,/,/
Cc1ccc(C)c(/C=C/C(=O)c2ccccc(=O)c2O)c1,.,7.5,.,.,.,14.5%,.,39.5%
O=C(CCN1CCc2ccccc2C(c2ccccc2)C1)c1ccc2c(c1)OCCO2 (stereo not given),.,14.8,43,.,.,10.5%,.,14.5%
CCOc1ccc(-c2c(C(=O)N/N=C/c3cccc(Br)c3)nnn2-c2nonc2N)cc1,.,.,.,.,.,.,.,8.0%
Cc1ccc(-c2cc(-c3ccc(C)o3)nc(N)c2C#N)cc1,.,7,.,.,.,.,.,.
CCc1ccc(-c2cc(C(=O)N/N=C/c3c[nH]c4ccccc34)[nH]n2)cc1,.,4.87,.,.,.,.,.,.
CCOc1ccc(C2=NNC(c3cccs3)=Nc3ccc(OCC)cc32)cc1,.,.,.,.,.,/,/,/
CN(C)CCCNc1ncnc2scc(-c3ccccc3)c12,.,.,.,.,.,/,/,/
O=C(CSc1nnc(SCc2ccc(Cl)cc2)s1)N/N=C/c1c[nH]c2ccccc12,.,.,.,.,.,/,.,.
C=CCn1c(O)c(C2=c3ccccc3=NC2=O)c2ccccc21,.,5.6,.,.,.,12%,33%,22%
C/C(=N\Nc1ccccc1C(=O)O)c1ccncc1,.,.,.,.,.,/,/,/
c1ccc(-c2nc(NCc3cccnc3)c3ccccc3n2)cc1,.,.,.,.,.,.,.,.
COc1ccc(OC)c(-c2csc(N(CC3CCCO3)C(=O)C3CCCCC3)n2)c1 (stereo not given),.,7.18,.,.,.,24.0%,.,.
SMILES,MrgX1 allo act,RGS4 inh,MrgX1 ag,RGS4 pot,MrgX1 antagonist,RGS4 block valid,RGS4 uninduced,RGS4 inh ctr2
Cc1ccc(C(=O)C2C(c3ccc(-c4ccccc4[N+](=O)[O-])o3)NC(=O)NC2(O)C(F)(F)F)cc1 (stereo not given),.,.,.,.,.,/,.,.
CCCc1ccc(-c2cc(NC(=O)CSc3nnc(N)s3)n(-c3ccccc3)n2)cc1,.,8.85,.,.,.,19.5%,.,.
CC1(C)CC(NC(=O)c2coc(=O)c(Br)c2)CC(C)(C)N1,.,4.7,.,.,.,17%,.,.
COc1cc(C(=O)OCC(=O)NCCC2=CCCCC2)ccc1OCC(C)C,.,.,.,.,.,/,/,/
Cc1cccc(C)c1N(CC(O)Cn1c2ccccc2c2ccccc21)S(C)(=O)=O (stereo not given),.,7.2,.,.,.,19%,.,.
Cn1c(CCNC(=O)c2ccccc2)nc2cc(NC(=O)c3ccco3)ccc21,.,.,.,.,.,.,.,.
CCOc1ccc(NC(=O)CN2CCN(C(=O)C3CCCO3)CC2)cc1 (stereo not given),.,.,.,.,.,/,/,/
OC(c1cc(C(F)(F)F)nc2c(Cl)cc(Cl)cc12)C1CCCCN1 (stereo not given),.,13.3,.,.,.,24.5%,.,13.5%
Cc1ccc(-c2cc(-c3ccc(Cl)cc3)c(C#N)c(N)n2)o1,.,6.3,.,.,.,5.0%,.,12%
CCOC(=O)C1CCCN(Cc2cc(=O)oc3cc(C)ccc23)C1 (stereo not given),.,.,.,.,.,.,.,10%
N#Cc1ccc(/C=C/C(=O)c2cccnc2)cc1,.,19,.,.,.,46%,.,.
COc1ccccc1CN=C1NC(=O)C(CC(=O)Nc2ccc(OC)c(OC)c2)S1 (stereo not given),.,5.6,.,.,.,8.5%,.,.
O=C1NC(c2ccc(-c3ccccc3[N+](=O)[O-])o2)C(C(=O)c2ccccc2)C(O)(C(F)(F)F)N1 (stereo not given),.,.,.,.,.,.,.,.
COc1ccc(C(=O)C2CCCN(C(=O)/C=C/c3cnc[nH]3)C2)c(C)c1 (stereo not given),.,.,.,.,.,/,/,/
COc1cc(OC)c(OC)cc1/C=N/NC(=O)CSc1ccccc1F,.,.,.,.,.,/,/,/
COc1ccc(CN2CCN(C(=O)c3cccc4ccccc34)CC2)c(OC)c1OC,.,.,.,.,.,/,/,/

# Compound activity deposited in PubChem BioAssay by Johns Hopkins Ion Channel Center.
